According to publication PMC10568961 (Research in Pharmaceutical Sciences, 2023):
In brackets after ≈: the same amount, converted by molar mass. Like-named read-outs stand apart in the source and are kept apart here. Marks after values point to notes of the source that are not given here.

Key:
[1] = MTS cell viability assay, MRC-5 cells; type: cell-based, human; details: human, MRC-5 lung fibroblast cells
[2] = test system: MRC-5 (human lung fibroblast) cells; assay: MTS cell viability assay, MRC-5 cells; type: cell-based
[3] = test system: MRC-5 (human lung fibroblast) cells; assay: Trypan blue dye exclusion assay, MRC-5 cells; type: cell-based
Outline: (§1)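 Cells were seeded at 5,000/well for 24 h: MRC-5 in EMEM and A549 in F-12K, each with 10% FBS. They were then given test compound (50, 100, 150 μg/mL), cisplatin (0.5, 1, 2 μg/mL) or 0.5% DMSO control for 24–72 h at 37 °C, 5% CO2. After trypsinisation, viable cells were counted by trypan blue exclusion on a hemocytometer (quadruplicate wells). IC50 came from growth curves. At least three repeats.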

A549 cells [4] = assay: Matrigel invasion assay; type: cell-based, human
Outline: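 Matrigel was diluted in cold serum-free medium and gelled overnight at 37 °C in Transwell upper chambers. A549 cells were added in serum-free medium with test compound (0–150 μg/mL) or cisplatin (1 μg/mL), with 10% FBS below as chemoattractant, for 24 and 48 h at 37 °C. Invaded cells were fixed (3.7% paraformaldehyde, methanol), stained with crystal violet and counted in five fields. % invasion was set against uncoated membrane. Three repeats.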

[5] = test system: A549 (human lung carcinoma) cells; assay: MTS cell viability assay, A549 cells; type: cell-based; details: for viability at 50 µg/mL / viability at 100 µg/mL / viability at 150 µg/mL: read-out: Cell viability (%)
[6] = test system: A549 (human lung carcinoma) cells; assay: Trypan blue dye exclusion assay, A549 cells; type: cell-based
Outline: as §1

A549 cells [7] = assay: Scratch assay of cell migration; type: cell-based, human
Outline: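 A549 monolayers were grown to 90–100% confluence in 24 h, scratched with a pipette tip and washed with PBS; initial gap width was measured at ×400. Cells were then kept in serum-free medium with test compound (0–150 μg/mL) or cisplatin (1 μg/mL) at 37 °C, 5% CO2. Gap widths were read by phase-contrast at each time point to 72 h, giving % wound closure. Three repeats.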

Question: Which results are given for `COc1ccc(-c2cc(=O)c3c(O)cc(O[C@@H]4O[C@H](CO[C@@H]5O[C@@H](C)[C@H](O)[C@@H](O)[C@H]5O)[C@@H](O)[C@H](O)[C@H]4O)cc3o2)cc1O` [Diosmin, diosmin]?
Answer: viability at 24 h, 50 μg/mL [1]: 80.9 ± 8.46%; viability at 24 h, 100 μg/mL [1]: 54.7 ± 7.45%; viability at 24 h, 150 μg/mL [1]: 44.9 ± 5.58%; viability at 48 h, 50 μg/mL [1]: 78 ± 9.3%; viability at 48 h, 100 μg/mL [1]: 53.9 ± 9.19%; viability at 48 h, 150 μg/mL [1]: 47.5 ± 2.05%; viability at 72 h, 50 μg/mL [1]: 86.7 ± 1.38%; viability at 72 h, 100 μg/mL [1]: 71 ± 9.54%; viability at 72 h, 150 μg/mL [1]: 49.9 ± 8.02%; IC50 ([2]; Homo sapiens, MRC5, 72 h, read-out: IC50 values, MRC-5 cells): 150 ± 6.32 µg/mL (≈ 246 µM); IC50 ([3]; Homo sapiens, MRC5, 72 h, read-out: IC50 value, MRC-5 cells): > 150 µg/mL; Number of cells ([3]; MRC-5, 50 μg/mL, 24 h): 11,666± 387^a,b; Number of cells ([3]; MRC-5, 50 μg/mL, 48 h): 14,583 ± 489^b; Number of cells ([3]; MRC-5, 50 μg/mL, 72 h): 19,583 ± 405^a,b; Number of cells ([3]; MRC-5, 100 μg/mL, 24 h): 9,583 ± 463^a,b; Number of cells ([3]; MRC-5, 100 μg/mL, 48 h): 12,083 ± 723^a; Number of cells ([3]; MRC-5, 100 μg/mL, 72 h): 17,500 ± 456^a,b; Number of cells ([3]; MRC-5, 150 μg/mL, 24 h): 6,666± 709^a,b; Number of cells ([3]; MRC-5, 150 μg/mL, 48 h): 10,000 ± 630^a,b; Number of cells ([3]; MRC-5, 150 μg/mL, 72 h): 15,833 ± 544^a,b; Invasion (%) (A549 cells [4]; A549, 50 μg/mL, 24 h): 43.51 ± 2.39^a,b %; Invasion (%) (A549 cells [4]; A549, 50 μg/mL, 48 h): 38.05 ± 5.14^a,b %; Invasion (%) (A549 cells [4]; A549, 100 μg/mL, 24 h): 38.60 ± 3.31^a,b %; Invasion (%) (A549 cells [4]; A549, 100 μg/mL, 48 h): 31.39 ± 2.71^a,b %; Invasion (%) (A549 cells [4]; A549, 150 μg/mL, 24 h): 34.79 ± 3.59^a,b %; Invasion (%) (A549 cells [4]; A549, 150 μg/mL, 48 h): 27.60 ± 1.62^a,b %; Invasion (%) (A549 cells [4]; A549, 150 μg/mL, 48 h, listed as diosmin): 27.60 ± 1.62%; viability at 50 µg/mL ([5]; A549, 24 h): 72.3 ± 3.23%; viability at 100 µg/mL ([5]; A549, 24 h): 61.6 ± 4.07%; viability at 150 µg/mL ([5]; A549, 24 h): 45.6 ± 4.59%; viability at 50 µg/mL ([5]; A549, 48 h): 71.1 ± 1.37%; viability at 100 µg/mL ([5]; A549, 48 h): 57.6 ± 5.15%; viability at 150 µg/mL ([5]; A549, 48 h): 47.3 ± 6.78%; viability at 50 µg/mL ([5]; A549, 72 h): 54.9 ± 3.43%; viability at 100 µg/mL ([5]; A549, 72 h): 50.7 ± 1.19%; viability at 150 µg/mL ([5]; A549, 72 h): 35.6 ± 5.95%; IC50 ([5]; A549, 72 h, read-out: IC50 values, A549 cells): 106 ± 3.52 µg/mL (≈ 175 µM); Number of cells ([6]; A549, 50 μg/mL, 24 h): 13,333± 444^a,b; Number of cells ([6]; A549, 50 μg/mL, 48 h): 18,333 ± 510^b; Number of cells ([6]; A549, 50 μg/mL, 72 h): 26,250 ± 392^a,b; Number of cells ([6]; A549, 100 μg/mL, 24 h): 10,833± 487^a,b; Number of cells ([6]; A549, 100 μg/mL, 48 h): 13,750 ± 538^a,b; Number of cells ([6]; A549, 100 μg/mL, 72 h): 18,750 ± 426^a,b; Number of cells ([6]; A549, 150 μg/mL, 24 h): 6,666± 539^a,b; Number of cells ([6]; A549, 150 μg/mL, 48 h): 8,750 ± 572^a,b; Number of cells ([6]; A549, 150 μg/mL, 72 h): 11,250 ± 559^a,b; IC50 ([6]; Homo sapiens, A549, 72 h, read-out: IC50 values, A549 cells): 97.7 ± 4.23 µg/mL (≈ 160 µM); Gap closure (%) (A549 cells [7]; A549, 50 μg/mL, 0 h): 0%; Gap closure (%) (A549 cells [7]; A549, 50 μg/mL, 24 h): 4.88 ± 0.82^a %; Gap closure (%) (A549 cells [7]; A549, 50 μg/mL, 48 h): 7.58 ± 1.07^a,b %; Gap closure (%) (A549 cells [7]; A549, 50 μg/mL, 72 h): 10.82 ± 1.10^b %; Gap closure (%) (A549 cells [7]; A549, 100 μg/mL, 0 h): 0%; Gap closure (%) (A549 cells [7]; A549, 100 μg/mL, 24 h): 3.97 ± 0.26^a %; Gap closure (%) (A549 cells [7]; A549, 100 μg/mL, 48 h): 6.08 ± 0.87^a %; Gap closure (%) (A549 cells [7]; A549, 100 μg/mL, 72 h): 8.24 ± 0.67^a,b %; Gap closure (%) (A549 cells [7]; A549, 150 μg/mL, 0 h): 0%; Gap closure (%) (A549 cells [7]; A549, 150 μg/mL, 24 h): 3.32 ± 0.19^a,b %; Gap closure (%) (A549 cells [7]; A549, 150 μg/mL, 48 h): 5.32 ± 0.64^a %; Gap closure (%) (A549 cells [7]; A549, 150 μg/mL, 72 h): 6.84 ± 0.55^a,b %

Question: Which results are given for `N.N.[Cl][Pt][Cl]` [DDP, cis-diamminedichloroplatinum II]?
Answer: IC50 values, MRC-5 cells ([2]; MTS assay, 72-h): > 2 µg/mL; Number of cells ([3]; MRC-5, 0.5 μg/mL, 24 h): 13,900 ± 302^b; Number of cells ([3]; MRC-5, 0.5 μg/mL, 48 h): 15,666 ± 418^a,b; Number of cells ([3]; MRC-5, 0.5 μg/mL, 72 h): 21,100 ± 488^a,b; Number of cells ([3]; MRC-5, 1 μg/mL, 24 h): 13,516 ± 414; Number of cells ([3]; MRC-5, 1 μg/mL, 48 h): 15,400 ± 347^a,b; Number of cells ([3]; MRC-5, 1 μg/mL, 72 h): 20,500 ± 465^a,b; Number of cells ([3]; MRC-5, 2 μg/mL, 24 h): 12,933 ± 396^a; Number of cells ([3]; MRC-5, 2 μg/mL, 48 h): 14,933 ± 292^b; Number of cells ([3]; MRC-5, 2 μg/mL, 72 h): 19,666 ± 389^a,b; Invasion (%) (A549 cells [4]; A549, 0.5 μg/mL, 24 h): 29.01 ± 4.99^a,b %; Invasion (%) (A549 cells [4]; A549, 0.5 μg/mL, 48 h): 18.62 ± 3.11^a,b %; Invasion (%) (A549 cells [4]; A549, 1 μg/mL, 24 h): 26.12 ± 4.22^a,b %; Invasion (%) (A549 cells [4]; A549, 1 μg/mL, 48 h): 16.13 ± 2.66^a,b %; Invasion (%) (A549 cells [4]; A549, 2 μg/mL, 24 h): 20.91 ± 2.05^a,b %; Invasion (%) (A549 cells [4]; A549, 2 μg/mL, 48 h): 14.42 ± 1.57^a,b %; Number of cells ([6]; A549, 0.5 μg/mL, 24 h): 14,000± 310^a,b; Number of cells ([6]; A549, 0.5 μg/mL, 48 h): 14,050 ± 523^a,b; Number of cells ([6]; A549, 0.5 μg/mL, 72 h): 16,666 ± 420^b; Number of cells ([6]; A549, 1 μg/mL, 24 h): 11,250± 545^a,b; Number of cells ([6]; A549, 1 μg/mL, 48 h): 11,616 ± 590^a,b; Number of cells ([6]; A549, 1 μg/mL, 72 h): 12,833 ± 564^a,b; Number of cells ([6]; A549, 2 μg/mL, 24 h): 8,583± 589^a,b; Number of cells ([6]; A549, 2 μg/mL, 48 h): 9,833 ± 650^a,b; Number of cells ([6]; A549, 2 μg/mL, 72 h): 8,983 ± 310^a,b; Gap closure (%) (A549 cells [7]; A549, 0.5 μg/mL, 0 h): 0%; Gap closure (%) (A549 cells [7]; A549, 0.5 μg/mL, 24 h): 3.09 ± 0.25^a,b %; Gap closure (%) (A549 cells [7]; A549, 0.5 μg/mL, 48 h): 4.36 ± 0.60^a %; Gap closure (%) (A549 cells [7]; A549, 0.5 μg/mL, 72 h): 4.77 ± 0.19^a %; Gap closure (%) (A549 cells [7]; A549, 1 μg/mL, 0 h): 0%; Gap closure (%) (A549 cells [7]; A549, 1 μg/mL, 24 h): 2.52 ± 0.16^a,b %; Gap closure (%) (A549 cells [7]; A549, 1 μg/mL, 48 h): 3.18 ± 0.04^a,b %; Gap closure (%) (A549 cells [7]; A549, 1 μg/mL, 72 h): 3.55 ± 0.42^a %; Gap closure (%) (A549 cells [7]; A549, 2 μg/mL, 0 h): 0%; Gap closure (%) (A549 cells [7]; A549, 2 μg/mL, 24 h): 2.38 ± 0.06^a,b %; Gap closure (%) (A549 cells [7]; A549, 2 μg/mL, 48 h): 2.92 ± 0.04^a,b %; Gap closure (%) (A549 cells [7]; A549, 2 μg/mL, 72 h): 3.53 ± 0.16^a,b %
